# “Also recorded” adds a separate entry of the source.
# How the values were obtained:
# Src myristoylation [1] = assay: Src myristoylation by Click chemistry in SYF1+Src; type: cell-based, mouse; conditions: ectopically expressed Src kinase, SYF1+Src(WT) cells, myristic acid-azide 60 µM
# Summary of the method: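 Mouse SYF1 (Src−/−Yes−/−Fyn−/−) fibroblasts were lentivirally transduced with wild-type Src and grown in DMEM with 2% fatty-acid-free BSA. They were pretreated with test compound at 0, 1, 5, 15 or 30 µM for 2 h, then given 60 µM myristic acid-azide. M-PER lysates underwent Click labelling with 40 µM alkyne-biotin and CuSO4. Myristoyl-Src (60 kDa) was detected with streptavidin-HRP, and total Src and GAPDH by immunoblot.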
# PC-3 cells [2] = assay: Wound-healing; type: cell-based; conditions: PC-3, 15 µM B13
# Summary of the method: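 PC-3 cells (8×10^5 per well) were grown 24 h to 95% confluence, then scratched with a 1 mL pipette tip. Wells were washed to remove floating cells and refed with fresh medium containing 15 µM test compound. The wound space was imaged daily.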
# acid ceramidase = conditions: cited from earlier work
# [3] = system: de novo synthesized Src kinase; assay: 293T cells expressing doxycycline inducible Src; type: cell-based
# Summary of the method: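 293T-rtTA cells carrying lentiviral TRE/Src(Y529F) in DMEM with 10% FBS; Src induced with or without doxycycline 1 µg/mL plus 0 (DMSO), 15 or 30 µM test compound for 24 h. Lysed in TNE buffer (pH 7.4, protease/phosphatase inhibitors), needle-homogenised, spun 14,000 rpm 10 min (supernatant = cytosol); pellet extracted with 60 mM β-octylglucoside on ice 30 min, spun 14,000 rpm 20 min 4°C (total membrane). Immunoblot: […] antibody, caveolin-1/GAPDH markers.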
# DU145 cells [4] = assay: Immunoblotting of cell cycle proteins; type: cell-based
# Summary of the method: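 DU145 cells were treated with or without different concentrations of test compound. Lysates were immunoblotted for CDK2, CDK6, cyclin D1, p27 and tubulin.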
# PC-3 cells [5] = assay: Immunoblotting of cell cycle proteins; type: cell-based
# 293T cells = assay: Cell proliferation; type: cell-based
# 22Rv1 cells [6] = assay: Transwell invasion assay; type: cell-based; conditions: 22Rv1, 15 µM B13
# Summary of the method: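 22Rv1 cells at about 80% confluence were serum-starved for 24 h, then seeded in Transwell inserts. The top well held medium with 15 µM test compound or DMSO, and the receiver well held 10% FBS. After 48 h, cells were fixed with 3.7% formaldehyde (2 min) then methanol (20 min). Staining was 0.1% crystal violet for 15 min in the dark at room temperature. Non-migrated cells were swabbed off, and migrated cells were imaged and counted.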
# PC-3 cells [7] = assay: Cell proliferation; type: cell-based; conditions: PC-3, B13 for 5 d
# Summary of the method: (§1)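 Cells seeded at 3000–5000/well, exposed to a range of test-compound concentrations for 5 d. Medium swapped for 100 µL phenol-red-free medium, 10 µL of 12 mM MTT stock added, 37 °C 4 h; stopped with 100 µL 10% SDS in 0.01 M HCl, further 4 h at 37 °C; absorbance at 570 nm. Mean ± SEM of n=6 wells, two-sided Student's t test.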
# PC-3 xenograft tumors = assay: PC-3 xenograft tumor growth; type: in vivo, SCID mice; conditions: 75 mg/kg i.v. twice a week for 6 weeks
# [8] = system: LNCaP, 22Rv1, PC-3, and DU145 cells; assay: Cell cycle analysis by flow cytometry; type: cell-based; conditions: tested prostate cancer cells, B13 for 3 d
# Summary of the method: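 Cells were grown in ATCC-recommended medium, and after attachment the medium with or without 15 or 30 µM test compound was renewed every 24 h for 3 days. 1 × 10^6 cells were PBS-washed and fixed in 70% ethanol for 1 h at 4 °C. They were stained with propidium iodide/RNase for 30 min in the dark at room temperature. Flow cytometry used 488 nm excitation and 585 nm emission, and G0/G1, S and G2/M percentages were compared with control.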
# 22Rv1 cells [9] = assay: Cell proliferation; type: cell-based; conditions: 22Rv1, B13 for 5 d
# Summary of the method: as §1
# NMT1 = molecular target: T1, NMT1 (Homo sapiens, UniProt P30419); assay: Fluorescence-based NMT1 enzymatic activity assay; type: biochemical
# T1 sequence (P30419 109-496): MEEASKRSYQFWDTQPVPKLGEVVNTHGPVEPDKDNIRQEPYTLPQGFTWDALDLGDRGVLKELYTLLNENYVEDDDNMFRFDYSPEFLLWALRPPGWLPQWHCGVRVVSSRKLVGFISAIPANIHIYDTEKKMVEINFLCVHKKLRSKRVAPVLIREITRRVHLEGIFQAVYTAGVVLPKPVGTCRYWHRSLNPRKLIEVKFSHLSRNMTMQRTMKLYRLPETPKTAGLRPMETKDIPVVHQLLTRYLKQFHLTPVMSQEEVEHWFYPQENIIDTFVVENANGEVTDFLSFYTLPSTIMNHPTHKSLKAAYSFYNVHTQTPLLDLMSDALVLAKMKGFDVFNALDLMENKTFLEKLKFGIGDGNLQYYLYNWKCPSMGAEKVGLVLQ
# SYF1-Src(Y529F) cells = assay: Soft agar colony formation assay; type: cell-based, mouse
# pSrc(Y416), pFAK, pAkt = assay: Immunoblotting of Src signaling in PC-3 total lysates; type: cell-based; conditions: PC-3 cells
# LNCaP cells = assay: Cell proliferation; type: cell-based; conditions: B13 for 5 d
# Summary of the method: as §1
# DU145 cells [10] = assay: Cell proliferation; type: cell-based; conditions: DU145, B13 for 5 d
# Summary of the method: as §1
# PNT2 normal cells = assay: Cell proliferation; type: cell-based
# [11] = Toxicity in host mice carrying PC-3 xenografts; type: in vivo, SCID mice
# PNT2 cells = assay: Cell cycle analysis by flow cytometry; type: cell-based
# Src myristoylation [12] = assay: Src myristoylation by Click chemistry in PC-3 cells; type: cell-based; conditions: endogenous Src kinase, myristic acid-azide 60 µM
smiles,measurement,setting,value
"CCCCCCCCCCCCCC(=O)N[C@H](CO)[C@H](O)c1ccc([N+](=O)[O-])cc1 [B13, N-[(1R,2R)-2-hydroxy-1-(hydroxymethyl)-2-(4-nitrophenyl)ethyl]-tetradecanamide]",Src myristoylation (myristoyl-Src level),Src myristoylation [1],inhibited Src myristoylation
same,Migration,PC-3 cells [2],suppressed
same,Inhibition of acid ceramidase,acid ceramidase,can inhibit acid ceramidase
same,De novo synthesized Src-induced signaling,"[3]; Dox 1 µg/ml, 15 and 30 µM B13, 24 h",suppression of de novo synthesized Src-induced signaling
same,Non-phosphorylated Src kinase [non-pSrc(Y527)] at the cytoplasmic membrane,"[3]; doxycycline induced, membrane fraction",reduced
same,"Expression of CDK2, cyclin D1 and p27",DU145 cells [4],"decreased expression of CDK2 and cyclin D1, increased expression of p27"
same,Expression of CDK6,DU145 cells [4],decreased expression of CDK6
same,"Expression of CDK2, cyclin D1 and p27",PC-3 cells [5],"decreased expression of CDK2 and cyclin D1, increased expression of p27"
same,Proliferation,293T cells,did not affect
same,Invasion,22Rv1 cells [6],suppressed invasion
same,Proliferation,PC-3 cells [7],significantly inhibited proliferation; also recorded: significant inhibition
same,Size and weight of PC-3 xenograft tumors,PC-3 xenograft tumors,significantly inhibited the size and weight
same,Cell cycle progression,[8],significantly inhibited
same,Proliferation,22Rv1 cells [9],significantly inhibited proliferation; also recorded: significant inhibition
same,IC50,NMT1,77.6 µM
same,Src(Y529F)-induced colony formation (transformation),SYF1-Src(Y529F) cells,the transformation was inhibited
same,Src kinase tyrosine phosphorylation [pSrc(Y416)],"pSrc(Y416), pFAK, pAkt",inhibited Src kinase tyrosine phosphorylation
same,pFAK and pAkt levels,"pSrc(Y416), pFAK, pAkt",down-regulation of pFAK and pAkt
same,Proliferation,LNCaP cells,less sensitive
same,Proliferation,DU145 cells [10],significantly inhibited proliferation
same,Proliferation,PNT2 normal cells,limited effect
same,Body weight change,[11]; 75 mg/kg i.v. twice a week,no significant changes
same,Organs' weight change,[11]; 75 mg/kg i.v. twice a week,no significant changes
same,"Pathological toxicity to major organs (liver, kidney, lung; H&E)",[11]; 75 mg/kg i.v. twice a week for 6 weeks,no observed pathological toxicity
same,Cell cycle,PNT2 cells,did not affect the cell cycle
same,Src myristoylation (myristoyl-Src level),Src myristoylation [12],inhibited Src myristoylation
CCCCCCCCCCCCCCN[C@H](CO)[C@H](O)c1ccc([N+](=O)[O-])cc1 [LCL204],Inhibition of acid ceramidase relative to B13,acid ceramidase,higher inhibitory potential than B13
